Reference: ChEMBL document CHEMBL4680121, “Development of (4-methoxyphenyl)-1H-tetrazol-5-amine regioisomers as a new class of selective antitubercular agents” (Eur J Med Chem, 2020)

How the values were obtained:
Type in all cases: functional
[1] = system: Mycobacterium tuberculosis; assay: Antitubercular activity against INH-resistant Mycobacterium tuberculosis Spec.800 assessed as reduction in bacterial growth incubated for 14 days in presence of 1/2 x MIC rifampicin by MABA method; details: Mycobacterium tuberculosis, 800, 336 h; time 14 day
Summary of the method: (§1)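 Checkerboard-type combination in Middlebrook 7H9 with 10% OADC. The test derivative at 1 to 1/32 of its MIC alone was mixed with the reference drug fixed at 1/2 its MIC. 4 ml samples were inoculated with McFarland 1 suspension and incubated 14 days at 37 °C. MIC is the lowest derivative concentration in combination that inhibited growth in liquid medium.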

[2] = system: Mycobacterium tuberculosis; assay: Potentiation of isoniazid-induced antimycobacterial activity against INH-resistant Mycobacterium tuberculosis Spec.800 harboring InhA promoter mutation assessed as fold decrease in isoniazid MIC at 1/2X MIC incubated for 14 days in presence of isoniazid by MABA method; details: time 14 day
Summary of the method: (§2)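 Combination assay in Middlebrook 7H9 broth with 10% OADC. The reference drug (INH, RMP, SM or EMB) was varied from 1 to 1/32 of its MIC, and the test derivative was fixed at 1/2 its own MIC. Single-agent MICs were determined first by MABA. Inoculum was 1 McFarland, with 14 days of incubation at 37 °C. The endpoint was the lowest reference-drug concentration that inhibited growth.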

[3] = system: Mycobacterium tuberculosis; assay: Antitubercular activity against PAS/INH/EMB/RMP-resistant Mycobacterium tuberculosis Spec.210 assessed as isoniazid MIC incubated for 14 days in presence of isoniazid by MABA method; details: Mycobacterium tuberculosis, 210, 336 h; time 14 day
Summary of the method: (§3)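 In Middlebrook 7H9 with 10% OADC, the reference drug (INH, RMP, SM or EMB) at 1 to 1/32 of its MIC alone was mixed with the test derivative fixed at 1/2 its MIC. 4 ml samples were inoculated with McFarland 1 suspension and incubated 14 days at 37 °C. MIC is the lowest drug concentration in combination that inhibited growth.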

[4] = system: Mycobacterium tuberculosis; assay: Antitubercular activity against INH-resistant Mycobacterium tuberculosis Spec.800 harboring InhA promoter mutation assessed as fractional inhibitory concentration index in presence of 1/2 x MIC rifampicin incubated for 14 days by MABA method; details: time 14 day
Summary of the method: (§4)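 Interaction analysis in Middlebrook 7H9 with 10% OADC. Combination MICs came from mixing the derivative (1 to 1/32 MIC) with the reference drug at 1/2 MIC, and the reverse, after 14 days at 37 °C with McFarland 1 inoculum. FICI was calculated from the combination MIC values and the MICs alone.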

[5] = system: Mycobacterium tuberculosis; assay: Antitubercular activity against INH-resistant Mycobacterium tuberculosis Spec.800 assessed as reduction in bacterial growth incubated for 14 days in presence of 1/2 x MIC streptomycin by MABA method; details: Mycobacterium tuberculosis, 800, 336 h; time 14 day; summary of the method: as §1
[6] = system: Mycobacterium tuberculosis; assay: Antitubercular activity against INH-resistant Mycobacterium tuberculosis Spec.800 assessed as isoniazid MIC incubated for 14 days in presence of isoniazid by MABA method; details: Mycobacterium tuberculosis, 800, 336 h; time 14 day; summary of the method: as §3
[7] = system: Mycobacterium tuberculosis; assay: Antitubercular activity against INH-resistant Mycobacterium tuberculosis Spec.800 harboring InhA promoter mutation assessed as fractional inhibitory concentration index in presence of 1/2 x MIC streptomycin incubated for 14 days by MABA method; details: time 14 day; summary of the method: as §4
[8] = system: Mycobacterium tuberculosis; assay: Potentiation of rifampcin-induced antimycobacterial activity against INH-resistant Mycobacterium tuberculosis Spec.800 harboring InhA promoter mutation assessed as fold decrease in rifampicin MIC at 1/2X MIC incubated for 14 days in presence of rifampicin by MABA method; details: time 14 day; summary of the method: as §2
[9] = system: Mycobacterium tuberculosis; assay: Antitubercular activity against INH-resistant Mycobacterium tuberculosis Spec.800 assessed as rifampicin MIC incubated for 14 days in presence of rifampicin by MABA method; details: Mycobacterium tuberculosis, 800, 336 h; time 14 day; summary of the method: as §3
[10] = system: Mycobacterium tuberculosis; assay: Antitubercular activity against INH-resistant Mycobacterium tuberculosis Spec.800 harboring InhA promoter mutation assessed as fractional inhibitory concentration index in presence of 1/2 x MIC isoniazid incubated for 14 days by MABA method; details: time 14 day; summary of the method: as §4
[11] = system: Mycobacterium tuberculosis; assay: Potentiation of ethambutol-induced antimycobacterial activity against INH-resistant Mycobacterium tuberculosis Spec.800 harboring InhA promoter mutation assessed as fold decrease in ethambutol MIC at 1/2X MIC incubated for 14 days in presence of ethambutol by MABA method; details: time 14 day; summary of the method: as §2
[12] = system: Mycobacterium tuberculosis; assay: Potency index, Ratio of streptomycin MIC to test compound MIC for antitubercular activity against PAS/INH/EMB/RMP-resistant Mycobacterium tuberculosis Spec.210 assessed as inhibition of microbial growth incubated for 1 week by MABA method; details: time 1 weeks
[13] = system: Mycobacterium tuberculosis; assay: Antitubercular activity against INH-resistant Mycobacterium tuberculosis Spec.800 assessed as streptomycin MIC incubated for 14 days in presence of streptomycin by MABA method; details: Mycobacterium tuberculosis, 800, 336 h; time 14 day; summary of the method: as §3

Compound	MIC [1]	fold change (FC) [2]	MIC [3]	fractional inhibitory concentration index (FICI) [4]	MIC [5]	MIC [6]	fractional inhibitory concentration index (FICI) [7]	fold change (FC) [8]	MIC [9]	fractional inhibitory concentration index (FICI) [10]	fold change (FC) [11]	Ratio [12]	MIC [13]
COc1ccc(-n2nnnc2Nc2cccc(Br)c2)cc1	64 µg/mL	<=4	16 µg/mL	0.75	8 µg/mL	1 µg/mL	0.56	<=4	0.25 µg/mL	0.625	<=4	8	0.5 µg/mL
COc1ccc(-n2nnnc2Nc2ccc(Br)cc2)cc1	128 µg/mL		8 µg/mL	1.125	16 µg/mL	0.5 µg/mL	0.375		0.125 µg/mL	0.5		8	0.25 µg/mL
